Results on 14 compounds are retold here after PubChem BioAssay.

The source made the active and inactive calls.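 Rule for the calls, unless noted: active = inhibition at or above 50% at 10 µM; inactive = inhibition below 50%.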

For orientation: inhibition means the change of the read-out against control, counted positive when it falls.

Assay [1] is described as follows: inhibitors of TNFa-induced NFkB p65 translocation, primary screen, imaging, HUVEC, MLSMR starter and 10KST1 sets (AID 438;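 active = inhibition above 20% together with a positive visual image hit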;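 note: compound added about 3h40 before a 20 min TNFalpha stimulation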;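 for inhibition: signal is the nuclear over cytoplasmic p65 intensity ratio per well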). The following applies: HUVEC TNFa-induced p65 nuclear translocation; cell count: measured here: nuclei count (cytotoxicity indicator), at 2.08 µM; inhibition: at 2 µM, stronger effect = higher value, 0% TNFa-plus-vehicle, 100% no-TNFa wells.
Assay [2] is described as follows: reduction of polyQ htt aggregates in cells – imaging, exon1htt(103Q)mCFP cells, high-content imaging, primary screen (AID 483;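 active = visual image review flags a hit and inhibition of aggregation exceeds 20%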;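 note: compound exposure lasted 3 days before fixation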;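 for nuclei count: percent of the per-plate median nuclei count of sample wells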). The following applies: exon1htt(103Q)mCFP cell line, aggregate imaging, at 2 µM; inhibition of aggregation: stronger effect = higher value; nuclei count: measured here: cell count, toxicity.
Assay [3] can be described thus: endothelial E-selectin expression blockers – imaging, HUVEC, immunofluorescence, MLSMR starter and 10KST1 sets, primary screen (AID 487;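 active = visually confirmed hit in the image check and inhibition above 20%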;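 for inhibition: signal is fraction of cell area covered by stained E-selectin grains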;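 for nuclei count: 100% = median nuclei count of all wells on the same plate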). The note with it: HUVEC TNFalpha-induced E-selectin immunofluorescence imaging, at 2 µM; inhibition: stronger effect = higher value; nuclei count: measured here: cell number, toxicity.
Assay [4] deals with Voltage-gated potassium channel subunit beta-2 (Rattus norvegicus) (UniProt P62483). The experiment in a line: inhibitors of rat Kvbeta2 reductase activity – biochemical, NADPH fluorescence, primary screen (AID 622;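 active = fluorescence slope higher than the sample average by over 3 SD, cut at about -0.22 in these data, passing the limit was not always enough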;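 note: slope of raw intensity against log time taken from 70 to 1610 s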). The note with it: recombinant KvBeta, 4-cyanobenzaldehyde reduction, at 10 µM, stronger effect = higher value.
Sequence of Voltage-gated potassium channel subunit beta-2 (Rattus norvegicus) (P62483 whole entry, looked up): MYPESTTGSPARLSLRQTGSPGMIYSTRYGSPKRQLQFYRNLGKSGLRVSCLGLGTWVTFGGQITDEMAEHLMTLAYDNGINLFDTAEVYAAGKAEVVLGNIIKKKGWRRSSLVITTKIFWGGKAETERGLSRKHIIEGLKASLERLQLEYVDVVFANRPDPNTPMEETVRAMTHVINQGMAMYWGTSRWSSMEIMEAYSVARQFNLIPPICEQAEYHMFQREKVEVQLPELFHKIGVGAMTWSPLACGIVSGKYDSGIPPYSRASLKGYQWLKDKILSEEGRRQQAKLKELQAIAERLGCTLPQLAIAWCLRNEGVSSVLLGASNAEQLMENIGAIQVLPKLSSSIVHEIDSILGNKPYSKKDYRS
For assay [5] the target is unchanged. The experiment in a line: enhancers of rat Kvbeta2 NADPH turnover – biochemical, NADPH fluorescence, primary screen (AID 623;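 active = NADPH fluorescence slope more negative than the mean of all samples by about 3 SD, 99.7% confidence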;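 note: fluorescence intensity change per second fitted from 20 to 320 s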). The following applies: Recombinant KvBeta, NADPH fluorescence decrease slope, 10 min; at 10 µM; stronger effect = lower value.
The target in assay [6] is Muscarinic acetylcholine receptor M4 (Homo sapiens) (UniProt P08173). Nature of the assay: M4-linked GIRK flux change, two-sided – cell-based, HEK293 M4/GIRK, thallium flux, BTC-AM, M4 allosteric agonist project, primary screen (AID 625;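 active = fluorescence slope after compound addition differing from the mean of all tested samples at 99.7% confidence, mostly higher but some lower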;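 note: thallium influx through GIRK channels coupled to M4 in HEK293 cells with BTC-AM dye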). The following applies: at 10 µM, actives lie on both sides. In outline: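 Assay system: HEK293 cells with M4 receptor and GIRK channels / Controls: carbachol and DMSO controls / Schedule: 1 h dye loading, 2 min kinetic read / Technique: kinetic fluorescence with BTC-AM dye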
Sequence of Muscarinic acetylcholine receptor M4 (Homo sapiens) (P08173 whole entry, looked up): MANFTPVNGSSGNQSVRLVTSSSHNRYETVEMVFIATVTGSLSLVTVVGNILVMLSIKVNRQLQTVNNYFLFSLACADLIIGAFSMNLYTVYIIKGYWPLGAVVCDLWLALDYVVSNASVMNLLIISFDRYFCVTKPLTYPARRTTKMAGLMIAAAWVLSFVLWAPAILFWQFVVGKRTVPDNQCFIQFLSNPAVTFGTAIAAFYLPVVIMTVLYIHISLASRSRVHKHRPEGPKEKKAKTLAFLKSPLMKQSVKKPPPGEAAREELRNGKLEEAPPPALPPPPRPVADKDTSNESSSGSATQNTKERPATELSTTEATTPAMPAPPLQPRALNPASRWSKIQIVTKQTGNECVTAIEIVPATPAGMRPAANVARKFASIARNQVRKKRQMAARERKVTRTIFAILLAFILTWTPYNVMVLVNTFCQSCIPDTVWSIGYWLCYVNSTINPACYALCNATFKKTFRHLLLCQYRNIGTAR

Assay [7] in a line: blockers of RIG-like receptor reporter activation – cell-based, Sendai virus stimulus, luciferase, 10K MLSCN set, TLR/RLR signaling modifier project, primary screen (AID 602276).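 Note: firefly luciferase from ISG56 promoter only with Renilla not read in this screen; 0% = Sendai virus plus DMSO and 100% = medium plus DMSO without virus.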 The note with it: HEK293 RL24 IRF3 luciferase reporter, at 10 µM, stronger effect = higher value. On the technique in general: A reporter such as luciferase makes a cellular process visible.
A short description of assay [8]: TLR3 IRF3 reporter activation blockers – cell-based, poly I:C stimulus, luciferase, 10K MLSCN set, primary screen (AID 602277;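 active = inhibition of the reporter signal at or above 50%; inactive = inhibition below 50%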). The following applies: HEK293-TLR3 RL24 IRF3 luciferase reporter, at 10 µM, stronger effect = higher value.

Turning to `COc1ccc(-c2cn3cc(C)ccc3n2)cc1OC`, the cell count in assay [1] was determined as 442. Besides, the inhibition in assay [1] is -10.5% (inactive); in assay [3], -4.7% (inactive); in assay [7] it was 29.4% (inactive); in assay [8], -10.4% (inactive). The inhibition of aggregation in assay [2] is -3.3% (inactive). The nuclei count was found to be 103% in assay [2] and 109% in assay [3]. Besides, the fluorescence slope was -0.357 (inactive) in assay [4] and 0.00466 (inactive) in assay [6]. The NADPH fluorescence slope in assay [5] is -3e-05 (inactive).

As to `CC(C)(C)OC(=O)N1CCOCCOCCN(C(=O)OC(C)(C)C)CCOCCOCC1`, the cell count in assay [1] was determined as 395. The inhibition in assay [1] was 0.8% (inactive); in assay [3], -90.1% (inactive); in assay [7], 4.46% (inactive); in assay [8], 6.47% (inactive). The inhibition of aggregation in assay [2] was 2.5% (inactive). Besides, the nuclei count in assay [2] was found to be 92.3%; in assay [3], 119%. Also, the fluorescence slope in assay [4] is -0.579 (inactive); in assay [6] it was 0.00267 (inactive). In addition, the NADPH fluorescence slope in assay [5] is -6.4e-05 (inactive).

As to `COc1cccc(-n2c(SCC(=O)OC(C)C)nnc2-c2cccnc2)c1`, the cell count in assay [1] came to 402. Moreover, the inhibition in assay [1] was -3.3% (inactive); in assay [3], -29.7% (inactive); in assay [7], 9.67% (inactive); in assay [8], 13.7% (inactive). Also, the inhibition of aggregation in assay [2] is -5.3% (inactive). For the same compound, the results for the nuclei count in assay [2] and in assay [3] were 96.8% and 113%, respectively. Further, the fluorescence slope in assay [4] is -0.459 (inactive); in assay [6], 0.00575 (inactive). For the same compound, the NADPH fluorescence slope in assay [5] is -4.2e-05 (inactive).

As for `Cc1ccnc(NS(=O)(=O)c2ccc(N=CC3=C(O)CC(C)(C)CC3=O)cc2)n1`, in assay [1], the cell count worked out at 395. In addition, the inhibition in assay [1] was 2.5% (inactive); in assay [3], 7.7% (inactive); in assay [7], 7.45% (inactive); in assay [8], 1.62% (inactive). For the same compound, the inhibition of aggregation in assay [2] was -9% (inactive). Moreover, the nuclei count in assay [2] came out at 79.4%; in assay [3], 110%. Moreover, the fluorescence slope in assay [4] was -0.474 (inactive); in assay [6], 0.00511 (inactive). Moreover, the NADPH fluorescence slope in assay [5] was 9.9e-06 (inactive).

In the case of `COc1cc(-c2noc(-c3cccc(Cl)c3)n2)cc(OC)c1OC`, the cell count in assay [1] worked out at 778. Besides, the inhibition in assay [1] was -0.6% (inactive); in assay [3], -33.7% (inactive); in assay [7], 6.15% (inactive); in assay [8] it was -21.6% (inactive). In assay [2], the inhibition of aggregation is -21% (inactive). The results for the nuclei count in assay [2] and in assay [3] were 103% and 113%, respectively. The fluorescence slope was -0.568 (inactive) in assay [4] and 0.00623 (inactive) in assay [6]. Besides, in assay [5], the NADPH fluorescence slope is 2.5e-05 (inactive).

Turning to `COc1ccccc1CNS(=O)(=O)c1cccc(S(=O)(=O)N2CCOCC2)c1`, the cell count in assay [1] is 676. For the same compound, the inhibition in assay [1] is 25.1% (inactive); in assay [3], 19.5% (inactive); in assay [7] it was 10.7% (inactive); in assay [8], 19.2% (inactive). For the same compound, in assay [2], the inhibition of aggregation is 7.8% (inactive). Also, the results for the nuclei count in assay [2] and in assay [3] were 116% and 117%, respectively. Also, the fluorescence slope is -0.401 (inactive) in assay [4] and 0.00588 (inactive) in assay [6]. Further, the NADPH fluorescence slope in assay [5] was 2.6e-05 (inactive).

In the case of `CCCCN(C)Cc1c(C)[nH]c2c(Cl)cccc2c1=O`, the cell count in assay [1] was found to be 326. The inhibition in assay [1] is -0.2% (inactive); in assay [3], -38.6% (inactive); in assay [7] it was 7.84% (inactive); in assay [8], 23.5% (inactive). The inhibition of aggregation in assay [2] is 0.9% (inactive). For the same compound, the values for the nuclei count in assay [2] and in assay [3] were 92.1% and 92.3%, respectively. The fluorescence slope in assay [4] was -0.434 (inactive); in assay [6] it was 0.00844 (inactive). In assay [5], the NADPH fluorescence slope is 3.3e-05 (inactive).

Take `CCc1ncc(C(O)c2cccc(OC)c2OC)n1C` (centres undefined): in assay [1], the cell count turned out to be 335. The inhibition was 2.8% (inactive) in assay [1], 17.7% (inactive) in assay [3], 23.2% (inactive) in assay [7] and 24% (inactive) in assay [8]. Besides, the inhibition of aggregation in assay [2] was 7.4% (inactive). Also, the nuclei count in assay [2] amounted to 96.1%; in assay [3] it was 126%. Further, the fluorescence slope in assay [4] was -0.451 (inactive); in assay [6] it was 0.00484 (inactive). The NADPH fluorescence slope in assay [5] is -2.7e-05 (inactive).

For the compound `c1c2c(cc3sc(N4CCCCC4)nc13)OCCO2`, in assay [1], the cell count amounted to 266. Further, the inhibition in assay [1] is -5.8% (inactive); in assay [3], 2.1% (inactive); in assay [7] it was -0.203% (inactive); in assay [8], -45.7% (inactive). For the same compound, the inhibition of aggregation in assay [2] was 14.4% (inactive). The values for the nuclei count in assay [2] and in assay [3] were 87.6% and 88.9%, respectively. In addition, the fluorescence slope in assay [4] is -0.54 (inactive); in assay [6], 0.00468 (inactive). Further, in assay [5], the NADPH fluorescence slope was -9.8e-06 (inactive).

For `COc1ccc(Cl)cc1Nc1nc(C)cc(=O)[nH]1`, in assay [1], the cell count turned out to be 271. In addition, the inhibition in assay [1] is -3.7% (inactive); in assay [3], 39.6% (inactive); in assay [7], 16% (inactive); in assay [8] it was 19.5% (inactive). Further, in assay [2], the inhibition of aggregation was 10% (inactive). The nuclei count in assay [2] was determined as 61.7%; in assay [3], 44%. Further, the fluorescence slope in assay [4] is -0.562 (inactive); in assay [6], 0.00528 (inactive). Also, in assay [5], the NADPH fluorescence slope was -2.9e-05 (inactive).

With `CN1CCN(C(=O)c2cnn3c(C(F)F)cc(C4CC4)nc23)CC1`, in assay [1], the cell count was determined as 277. Further, the inhibition was -6.3% (inactive) in assay [1], -8.6% (inactive) in assay [3], 21% (inactive) in assay [7] and 30% (inactive) in assay [8]. For the same compound, the inhibition of aggregation in assay [2] is -15.2% (inactive). In addition, the nuclei count in assay [2] worked out at 63.5%; in assay [3], 100%. Besides, the fluorescence slope in assay [4] was -0.513 (inactive); in assay [6] it was 0.00468 (inactive). In addition, the NADPH fluorescence slope in assay [5] is -0.000106 (inactive).

As for `O=c1oc(-c2ccco2)nc2ccccc12`, in assay [1], the cell count came out at 460. The inhibition is 1% (inactive) in assay [1], -332% (inactive) in assay [3], 13.9% (inactive) in assay [7] and 15.3% (inactive) in assay [8]. In addition, the inhibition of aggregation in assay [2] is 2.1% (inactive). For the same compound, the nuclei count came out at 92.5% in assay [2] and 132% in assay [3]. Besides, the fluorescence slope in assay [4] is -0.559 (inactive); in assay [6] it was 0.00609 (inactive). Further, the NADPH fluorescence slope in assay [5] was -4.2e-05 (inactive).

Regarding `O=C(Cn1c(=O)[nH]n(-c2ccccc2)c1=O)N1CCCc2ccccc21`, the cell count in assay [1] was found to be 328. The inhibition in assay [1] was 0% (inactive); in assay [3] it was -87.1% (inactive); in assay [7], 14.4% (inactive); in assay [8], 25.6% (inactive). In addition, in assay [2], the inhibition of aggregation is -15.3% (inactive). Also, the nuclei count worked out at 117% in assay [2] and 118% in assay [3]. Besides, the fluorescence slope was -0.387 (inactive) in assay [4] and 0.00957 (inactive) in assay [6]. In addition, the NADPH fluorescence slope in assay [5] was -5.1e-05 (inactive).

For the compound `COc1cccc(-c2cc(C(=O)Nc3c(C)nn(Cc4ccccc4)c3C)no2)c1`, in assay [1], the cell count was found to be 438. Moreover, the inhibition in assay [1] is -12.2% (inactive); in assay [3], 41.8% (inactive); in assay [7], 0.514% (inactive); in assay [8] it was -23.3% (inactive). Further, in assay [2], the inhibition of aggregation was -6.5% (inactive). Further, the nuclei count in assay [2] came to 105%; in assay [3], 87%. The fluorescence slope in assay [4] is -0.249 (inactive); in assay [6] it was 0.00831 (inactive). Moreover, in assay [5], the NADPH fluorescence slope was -2.3e-05 (inactive).
